Data set [1] has as its system Plasmodium falciparum. Put plainly: Antiplasmodial activity against chloroquine-sensitive Plasmodium falciparum NF54 by LDH assay. Type of data set: functional. The gist of the method:
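In vitro test on the chloroquine-sensitive NF54 strain of P. falciparum, read out by the lactate dehydrogenase assay. Reported as IC50. Chloroquine and artesunate were included as reference drugs in all experiments.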

Data set [2] deals with Plasmodium falciparum. Put plainly: Antiplasmodial activity against chloroquine-resistant Plasmodium falciparum K1 by [3H]hypoxanthine incorporation assay. In kind it is functional. The gist of the method:
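Multidrug-resistant K1 strain of P. falciparum tested in vitro with a modified [3H]hypoxanthine incorporation assay. IC50 determined. Chloroquine and artesunate served as reference drugs in every experiment.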

For another data set, the system named is CHO. Put plainly: Cytotoxicity against CHO cells. In kind it is cell-based. As to conditions: Cricetulus griseus.
Data set [3] can be described thus: Selectivity index, ratio of IC50 for CHO cells to IC50 for chloroquine-sensitive Plasmodium falciparum NF54. The conditions noted are these: hamster, read-out: Ratio IC50. Type of data set: toxicity. Put shortly: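 IC50 against Chinese hamster ovary cells (cytotoxicity) was divided by IC50 against P. falciparum NF54. NF54 IC50 came from the lactate dehydrogenase assay, with chloroquine and artesunate as references.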

Data set [4] has as its system Plasmodium falciparum. Description: Potency index, ratio of fusidic acid IC50 to compound IC50 for chloroquine-sensitive Plasmodium falciparum NF54. In kind it is functional. The gist of the method: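 Chloroquine-sensitive P. falciparum NF54 was tested with the lactate dehydrogenase assay, using chloroquine and artesunate as reference drugs. The index is fusidic acid's IC50 divided by the compound's IC50, both against NF54.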

Data set [5] deals with Plasmodium falciparum. Description: Potency index, ratio of fusidic acid IC50 to compound IC50 for chloroquine-resistant Plasmodium falciparum K1. Type of data set: functional.
A short description of data set [6]: Stability of the compound assessed as Plasmodium falciparum NF54 esterase-mediated fusidic acid release at 0.5 uM up to 48 hrs by LC-MS/MS analysis. Type of data set: ADME. The conditions noted are these: plasmodium falciparum nf54, isolated protein.
The subject of data set [7] is Plasmodium falciparum. Put plainly: Antiplasmodial activity against chloroquine-sensitive Plasmodium falciparum D10 infected in erythrocytes after 48 hrs by giemsa staining based assay. In kind it is functional, cell-based. As to conditions: D10, 48 h.

In the case of `CCCCCCCCCCCCCCNC(=O)/C(CCC=C(C)C)=C1\[C@@H](OC(C)=O)C[C@@]2(C)[C@H]1C[C@@H](O)[C@H]1[C@@]3(C)CC[C@@H](O)[C@@H](C)[C@@H]3CC[C@@]12C`, the IC50 was 13400 nM with Plasmodium falciparum [1], 4000 nM in the data set with Plasmodium falciparum [2] and greater than 140 µM in the data set with CHO. Moreover, the selectivity ratio in data set [3] was greater than 10. The “Ratio IC50” value with Plasmodium falciparum [4] was 4 - 49; with Plasmodium falciparum [5], 5 - 17.
For `CCOC(=O)/C(CCC=C(C)C)=C1\[C@@H](OC(C)=O)C[C@@]2(C)[C@H]1C[C@@H](O)[C@H]1[C@@]3(C)CC[C@@H](O)[C@@H](C)[C@@H]3CC[C@@]12C`, the IC50 came out at 3400 nM in the data set on Plasmodium falciparum [1], 2200 nM with Plasmodium falciparum [2] and 65.5 µM in the data set on CHO. The selectivity ratio in data set [3] is 19. In addition, the Stability result in data set [6] was “Stable”. The entries for the “Ratio IC50” value in the data set with Plasmodium falciparum [4] and in the data set on Plasmodium falciparum [5] were 4 - 49 and 5 - 17, respectively.
For the compound `CC(=O)O[C@H]1C[C@@]2(C)[C@@H](C[C@@H](O)[C@H]3[C@@]4(C)CC[C@@H](O)[C@@H](C)[C@@H]4CC[C@@]32C)/C1=C(\CCC=C(C)C)C(=O)Nc1ccccc1`, the results for the IC50 in the data set on Plasmodium falciparum [1], with Plasmodium falciparum [2] and in the data set with CHO were 1200 nM, 1400 nM and 89.2 µM, respectively. Moreover, the selectivity ratio in data set [3] turned out to be 74. Further, the Stability entry in data set [6] is recorded as “Stable”. Moreover, the “Ratio IC50” value with Plasmodium falciparum [4] is given as 4 - 49; with Plasmodium falciparum [5], 5 - 17.
For `CC(=O)O[C@H]1C[C@@]2(C)[C@@H](C[C@@H](O)[C@H]3[C@@]4(C)CC[C@@H](O)[C@@H](C)[C@@H]4CC[C@@]32C)/C1=C(\CCC=C(C)C)C(=O)Oc1ccccc1`, the IC50 stood at 2400 nM with Plasmodium falciparum [1], 1400 nM with Plasmodium falciparum [2] and 99.4 µM in the data set with CHO. In addition, the selectivity ratio in data set [3] was 41. In addition, in data set [6], the Stability entry is “Stable”. Moreover, the “Ratio IC50” value in the data set on Plasmodium falciparum [4] is 20 - 28; with Plasmodium falciparum [5], 12 - 14.
With `CC(=O)O[C@H]1C[C@@]2(C)[C@@H](C[C@@H](O)[C@H]3[C@@]4(C)CC[C@@H](O)[C@@H](C)[C@@H]4CC[C@@]32C)/C1=C(\CCC=C(C)C)C(=O)O` [FUSIDIC ACID], the figures for the IC50 in the data set with Plasmodium falciparum [7], in the data set on Plasmodium falciparum [2] and with CHO were 50 µM, 19000 nM and greater than 194 µM, respectively. For the same compound, in data set [3], the selectivity ratio was greater than 3.

For orientation: IC50 means the concentration needed to halve the response being measured.

The record behind these values is ChEMBL document CHEMBL4041542, “Synthesis and biological characterisation of ester and amide derivatives of fusidic acid as antiplasmodial agents” (Bioorg Med Chem Lett, 2017).
